Laboratory results taken from ChEMBL document CHEMBL1137698, “Synthesis, spectral studies and in vitro antibacterial activity of steroidal thiosemicarbazone and their palladium (Pd (II)) complexes” (2009).
≈ marks a conversion by molar mass, not a printed value.

Experiments:
[1] = system: Escherichia coli; assay: Antibacterial activity against Escherichia coli after 18 hrs by […]; format: functional
Method in brief: (§1)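 MIC by tube macrodilution. Test compounds dissolved in DMSO, serially diluted to final […]. Each tube received 24 h old inoculum, standard inoculum […]. Incubated 18 h at 37 °C. MIC read visually as the lowest concentration preventing visible growth.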

[2] = system: Streptococcus pyogenes; assay: Antibacterial activity against Streptococcus pyogenes at 10 to 100 ug/mL after 18 hrs by disk diffusion method; format: functional
Method in brief: (§2)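 Disk diffusion. Bacteria were subcultured in BHI for 18 h at 37 °C, then suspended in saline to McFarland standard. The suspension was mixed with sterile antibiotic agar at 40 °C and poured into plates. Paper disks of 6.0 mm were placed on nutrient agar. DMSO stock was diluted to 10, 20, 25, 50 and 100 per mL and applied to the disks. A DMSO disk served as negative control. Inhibition zones in mm were read after 18 h at 36 °C.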

[3] = system: Staphylococcus aureus; assay: Antibacterial activity against Staphylococcus aureus at 10 to 100 ug/mL after 18 hrs by disk diffusion method; format: functional; method in brief: as §2
[4] = system: Streptococcus pyogenes; assay: Antibacterial activity against Streptococcus pyogenes after 18 hrs by […]; format: functional; method in brief: as §1
[5] = system: Salmonella typhimurium; assay: Antibacterial activity against Salmonella Typhimurium at 10 to 100 ug/mL after 18 hrs by disk diffusion method; format: functional, Salmonella enterica subsp. enterica serovar Typhimurium; method in brief: as §2
[6] = system: Salmonella typhimurium; assay: Antibacterial activity against Salmonella Typhimurium after 18 hrs by […]; format: functional, Salmonella enterica subsp. enterica serovar Typhimurium; conditions: Salmonella enterica; method in brief: as §1
[7] = system: Staphylococcus aureus; assay: Antibacterial activity against Staphylococcus aureus after 18 hrs by […]; format: functional; method in brief: as §1
[8] = system: Escherichia coli; assay: Antibacterial activity against Escherichia coli at 10 to 100 ug/mL after 18 hrs by disk diffusion method; format: functional; method in brief: as §2
[9] = system: Escherichia coli; assay: Antibacterial activity against Escherichia coli at 30 ug after 18 hrs by disk diffusion method; format: functional; conditions: read-out: IZ
Method in brief: (§3)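 Amoxicillin […] disk, positive control in disk diffusion. Bacteria were subcultured in BHI for 18 h at 37 °C and suspended in saline to McFarland standard. Seeded antibiotic agar was poured into plates and 6.0 mm paper disks placed. Inhibition zone in mm was read after 18 h at 36 °C.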

[10] = system: Streptococcus pyogenes; assay: Antibacterial activity against Streptococcus pyogenes at 30 ug after 18 hrs by disk diffusion method; format: functional; conditions: read-out: IZ; method in brief: as §3
[11] = system: Staphylococcus aureus; assay: Antibacterial activity against Staphylococcus aureus at 30 ug after 18 hrs by disk diffusion method; format: functional; conditions: read-out: IZ; method in brief: as §3
[12] = system: Salmonella typhimurium; assay: Antibacterial activity against Salmonella Typhimurium at 30 ug after 18 hrs by disk diffusion method; format: functional, Salmonella enterica subsp. enterica serovar Typhimurium; conditions: Salmonella enterica, read-out: IZ; method in brief: as §3

MIC [1] [µg/mL]	MIC [4] [µg/mL]	MIC [6] [µg/mL]	MIC [7] [µg/mL]	Compound	inhibition zone (IZ) [2] [mm]	inhibition zone (IZ) [3] [mm]	inhibition zone (IZ) [5] [mm]	inhibition zone (IZ) [8] [mm]	zone of inhibition at 30 µg/disc [9] [mm]	zone of inhibition at 30 µg/disc [10] [mm]	zone of inhibition at 30 µg/disc [11] [mm]	zone of inhibition at 30 µg/disc [12] [mm]
128 (≈ 234 µM)	256 (≈ 467 µM)	128 (≈ 234 µM)	256 (≈ 467 µM)	Cc1ccc(NC(=S)N/N=C2\CC[C@@]3(C)C(=CC[C@H]4[C@@H]5CC[C@H]([C@H](C)CCCC(C)C)[C@@]5(C)CC[C@@H]43)C2)cc1	11.5	12.6	10.2	10.2				
128 (≈ 234 µM)	64 (≈ 117 µM)	128 (≈ 234 µM)	64 (≈ 117 µM)	Cc1ccccc1NC(=S)N/N=C1\CC[C@@]2(C)C(=CC[C@H]3[C@@H]4CC[C@H]([C@H](C)CCCC(C)C)[C@@]4(C)CC[C@@H]32)C1	12.8	14.2	12.4	14.2				
256 (≈ 467 µM)	128 (≈ 234 µM)	128 (≈ 234 µM)	128 (≈ 234 µM)	Cc1cccc(NC(=S)N/N=C2\CC[C@@]3(C)C(=CC[C@H]4[C@@H]5CC[C@H]([C@H](C)CCCC(C)C)[C@@]5(C)CC[C@@H]43)C2)c1	10.6	12.4	10.6	11.2				

Compound	MIC [1] [µg/mL]	MIC [4] [µg/mL]	MIC [6] [µg/mL]	MIC [7] [µg/mL]	inhibition zone (IZ) [2] [mm]	inhibition zone (IZ) [3] [mm]	inhibition zone (IZ) [5] [mm]	inhibition zone (IZ) [8] [mm]	zone of inhibition at 30 µg/disc [9] [mm]	zone of inhibition at 30 µg/disc [10] [mm]	zone of inhibition at 30 µg/disc [11] [mm]	zone of inhibition at 30 µg/disc [12] [mm]
CC1(C)S[C@@H]2[C@H](NC(=O)[C@H](N)c3ccc(O)cc3)C(=O)N2[C@H]1C(=O)O [AMOXICILLIN]	32 (≈ 87.6 µM)	32 (≈ 87.6 µM)	32 (≈ 87.6 µM)	32 (≈ 87.6 µM)					20	22.2	21	25.2
